Measurements taken from article PMC6218153 (Journal of Alzheimer's Disease Reports, 2018).
Where no end group is shown, it is not given here.

Experiment: PK study in plasma and CSF after single IV, SC or IN dose
Format: in vivo, rat
Method in brief: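 Cannulated rats (jugular vein, intracisternal; n = 6/route) received a single dose in PBS: IV or SC ~11 mg/kg over 1 min, or IN ~5.5 mg/kg, 10 μL per nostril at 6-min intervals over 18 min. K2EDTA plasma was taken pre-dose to 165 min and CSF pre-dose to 150/180 min. LC/MS/MS (ESI+, 1007.55 > 876.35) with noncompartmental PK; CL = Dose/AUC. CSF ratio = dose-normalised CSF AUC relative to IV.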

[1] = rat, in vivo, 5.5 mg/kg, IN 5.5 mg/kg, CSF
[2] = rat, in vivo, inhaled or intranasal, 5.5 mg/kg, IN 5.5 mg/kg, plasma
[3] = rat, in vivo, sc, 11 mg/kg, SC 11 mg/kg, CSF
[4] = rat, in vivo, sc, 11 mg/kg, SC 11 mg/kg, plasma

In the case of DEEEDEEL [P8, DEEEDEEL], the “P8 concentration in plasma” value (IV 11.0 mg/kg single dose, 110 min, Rat 3) is reported as 39.8 ng/mL, the “P8 concentration in plasma” value (IV 11.0 mg/kg single dose, 130 min, Rat 1) is reported as 42.0 ng/mL and the “P8 concentration in plasma” value (IV 11.0 mg/kg single dose, 130 min, Rat 2) is reported as 18.3 ng/mL. The “P8 concentration in plasma” value (IV 11.0 mg/kg single dose, 130 min, Rat 3) was 20.7 ng/mL, the “P8 concentration in CSF” value (IV 11.0 mg/kg single dose, 150 min, Rat 1) was 4.88 ng/mL and the “P8 concentration in CSF” value (IV 11.0 mg/kg single dose, 150 min, Rat 2) was 4.30 ng/mL. The “P8 concentration in CSF” value (IV 11.0 mg/kg single dose, 150 min, Rat 3) was 3.57 ng/mL, the “P8 concentration in plasma” value (IV 11.0 mg/kg single dose, 165 min, Rat 1) was 18.9 ng/mL and the “P8 concentration in plasma” value (IV 11.0 mg/kg single dose, 165 min, Rat 3) was 9.72 ng/mL. For the same sequence, the “P8 concentration in CSF” value (IV 11.0 mg/kg single dose, 180 min, Rat 1) was 4.11 ng/mL, the “P8 concentration in CSF” value (IV 11.0 mg/kg single dose, 180 min, Rat 3) was 1.06 ng/mL and the “P8 concentration in CSF” value (SC 11.0 mg/kg single dose, 10 min, Rat 1) was 7.06 ng/mL. The “P8 concentration in CSF” value (SC 11.0 mg/kg single dose, 10 min, Rat 2) was 22.6 ng/mL, the “P8 concentration in CSF” value (SC 11.0 mg/kg single dose, 10 min, Rat 3) was 1.75 ng/mL and the “P8 concentration in CSF” value (SC 11.0 mg/kg single dose, 30 min, Rat 1) was 25.2 ng/mL. For the same sequence, the “P8 concentration in CSF” value (SC 11.0 mg/kg single dose, 30 min, Rat 2) was 12.8 ng/mL, the “P8 concentration in CSF” value (SC 11.0 mg/kg single dose, 30 min, Rat 3) was 8.03 ng/mL and the “P8 concentration in CSF” value (SC 11.0 mg/kg single dose, 60 min, Rat 1) was 26.5 ng/mL. The “P8 concentration in CSF” value (SC 11.0 mg/kg single dose, 60 min, Rat 2) was 17.1 ng/mL, the “P8 concentration in CSF” value (SC 11.0 mg/kg single dose, 60 min, Rat 3) was 10.3 ng/mL and the “P8 concentration in plasma” value (SC 11.0 mg/kg single dose, 70 min, Rat 2) was 4,150 ng/mL. The “P8 concentration in plasma” value (SC 11.0 mg/kg single dose, 70 min, Rat 3) was 1,220 ng/mL, the “P8 concentration in plasma” value (SC 11.0 mg/kg single dose, 90 min, Rat 1) was 2,600 ng/mL and the “P8 concentration in plasma” value (SC 11.0 mg/kg single dose, 90 min, Rat 2) was 3,570 ng/mL. For the same sequence, the “P8 concentration in plasma” value (SC 11.0 mg/kg single dose, 90 min, Rat 3) was 908 ng/mL, the “P8 concentration in CSF” value (SC 11.0 mg/kg single dose, 100 min, Rat 1) was 21.6 ng/mL and the “P8 concentration in CSF” value (SC 11.0 mg/kg single dose, 100 min, Rat 2) was 16.3 ng/mL. For the same sequence, the “P8 concentration in CSF” value (SC 11.0 mg/kg single dose, 100 min, Rat 3) was 8.31 ng/mL, the “P8 concentration in plasma” value (SC 11.0 mg/kg single dose, 110 min, Rat 1) was 2,120 ng/mL and the “P8 concentration in plasma” value (SC 11.0 mg/kg single dose, 110 min, Rat 2) was 2,410 ng/mL. The “P8 concentration in plasma” value (SC 11.0 mg/kg single dose, 110 min, Rat 3) was 804 ng/mL, the “P8 concentration in plasma” value (SC 11.0 mg/kg single dose, 130 min, Rat 1) was 1,870 ng/mL and the “P8 concentration in plasma” value (SC 11.0 mg/kg single dose, 130 min, Rat 2) was 3,030 ng/mL. For the same sequence, the “P8 concentration in plasma” value (SC 11.0 mg/kg single dose, 130 min, Rat 3) was 619 ng/mL, the “P8 concentration in CSF” value (SC 11.0 mg/kg single dose, 150 min, Rat 1) was 11.8 ng/mL and the “P8 concentration in CSF” value (SC 11.0 mg/kg single dose, 150 min, Rat 2) was 10.7 ng/mL. The “P8 concentration in CSF” value (SC 11.0 mg/kg single dose, 150 min, Rat 3) was 5.71 ng/mL, the “P8 concentration in plasma” value (SC 11.0 mg/kg single dose, 165 min, Rat 1) was 1,010 ng/mL and the “P8 concentration in plasma” value (SC 11.0 mg/kg single dose, 165 min, Rat 2) was 1,600 ng/mL. The “P8 concentration in plasma” value (SC 11.0 mg/kg single dose, 165 min, Rat 3) was 356 ng/mL, the “mean plasma exposure, SC relative to IN, corrected for dose” value (rat) was 25 fold and the “percent of dose absorbed, SC relative to IN” value (rat) was 25 fold. The “ratio or relative % F across the blood-brain barrier, % of the plasma concentrations” value (rat) was under 1%, the “CSF Ratio (dose normalized CSF AUC of route / of IV dose)” value (rat, IN 5.5 mg/kg) was 0.10±0.092 and the “Plasma: CSF Ratio (AUC)” value (rat, IN 5.5 mg/kg) was 0.041±0.041. For the same sequence, the “Plasma: CSF Ratio (Cmax)” value (rat, IN 5.5 mg/kg) was 0.064±0.093, the Tmax (rat, IN 5.5 mg/kg, CSF) was 27 ± 29 min and the “CSF exposure as % of plasma exposure” value (rat, IV) was “about 0.5%”. For the same sequence, the “Plasma: CSF Ratio (AUC)” value (rat, IV 11 mg/kg) was 0.0052±0.0015, the “peak CSF Cmax” value (rat, IV 11 mg/kg, CSF, at the 10-min time point (first time point)) was 65.6 ng/mL and the t1/2 (rat, IV 11 mg/kg, plasma, terminal, 11 mg/kg) was 21.9 ± 8.18 min. The “clearance as share of hepatic liver blood flow” value (rat, IV, based on a 70 mL/min/kg estimate) was “about 25%”, the “CSF exposure as % of plasma exposure” value (rat, SC) was “about 0.5%” and the “CSF Ratio (dose normalized CSF AUC of route / of IV dose)” value (rat, SC 11 mg/kg) was 0.72±0.29. For the same sequence, the “Plasma: CSF Ratio (AUC)” value (rat, SC 11 mg/kg) was 0.0055±0.00054, the “Plasma: CSF Ratio (Cmax)” value (rat, SC 11 mg/kg) was 0.0037±0.0005 and the AUC [1] was 5.5 ng·h/mL. For the same sequence, the Cmax [1] was 12.4 ± 17.7 ng/mL, the Tmax (rat, in vivo, 5.5 mg/kg, Tmax, IN 5.5 mg/kg, CSF) was 26.7 min and the bioavailability (rat, in vivo, inhaled or intranasal, 5.5 mg/kg) was 2.8 ± 0.88%. It also gave an AUC [2] of 146 ng·h/mL, a Cmax [2] of 197 ± 62.7 ng/mL and a Tmax (rat, in vivo, inhaled or intranasal, 5.5 mg/kg, Tmax, IN 5.5 mg/kg, plasma) of 5 min. The Vd (rat, in vivo, iv, 11 mg/kg) was 0.546 ± 0.306 L/kg, the clearance (rat, in vivo, iv, 11 mg/kg) was 17.6 ± 5.65 mL/min/kg and the AUC (rat, in vivo, iv, 11 mg/kg, IV 11 mg/kg, CSF) was 54.5 ng·h/mL. The AUC (rat, in vivo, iv, 11 mg/kg, IV 11 mg/kg, plasma) was 11300 ng·h/mL, the half-life (rat, in vivo, iv, 11 mg/kg, t1/2, rat, IV 11 mg/kg, plasma, terminal) was 22 ± 8.2 min and the bioavailability (rat, in vivo, sc, 11 mg/kg) was 65 ± 21%. It also gave an AUC [3] of 39.7 ng·h/mL, an AUC [4] of 7380 ng·h/mL and a Cmax [3] of 19.8 ± 8.46 ng/mL. It also gave a Cmax [4] of 5390 ng/mL, a Tmax (rat, in vivo, sc, 11 mg/kg, Tmax, SC 11 mg/kg, CSF) of 43 min and a Tmax (rat, in vivo, sc, 11 mg/kg, Tmax, SC 11 mg/kg, plasma) of 25 min.
